Key:
SMMC-7721 [1] = assay: Induction of cell cycle arrest in human SMMC7721 cells assessed as accumulation at S phase at 30 uM incubated for 24 hrs by propidium iodide staining based flow cytometry (reference value: 17.2%); format: functional
CNE-2 [2] = assay: Induction of apoptosis in human CNE2 cells assessed as early apoptotic cells level at 30 uM incubated for 24 hrs by Annexin V-FITC/PI dual staining based flow cytometry (reference value: 3.56%); format: functional
In short: (§1)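 CNE2 and SMMC-7721 cells were treated for 24 h at 0, 5, 10 or 30 µM, or at 0, 10, 20 or 50 µM depending on compound. Cells were stained with Annexin V-FITC/propidium iodide and quantified by flow cytometry. Apoptotic cells were counted as AV+/PI− (lower right) plus AV+/PI+ (upper right) quadrants.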

SMMC-7721 [3] = assay: Induction of apoptosis in human SMMC7721 cells assessed as early apoptotic cells level at 5 uM incubated for 24 hrs by Annexin V-FITC/PI dual staining based flow cytometry (reference value: 1.36%); format: functional; in short: as §1
SMMC-7721 [4] = assay: Induction of apoptosis in human SMMC7721 cells assessed as viable cells level at 30 uM incubated for 24 hrs by Annexin V-FITC/PI dual staining based flow cytometry (reference value: 95.3%); format: functional; in short: as §1
SMMC-7721 [5] = assay: Induction of apoptosis in human SMMC7721 cells assessed as necrotic cells level at 10 uM incubated for 24 hrs by Annexin V-FITC/PI dual staining based flow cytometry (reference value: 2.47%); format: functional; in short: as §1
SMMC-7721 [6] = assay: Induction of cell cycle arrest in human SMMC7721 cells assessed as accumulation at subG1 phase at 10 uM incubated for 24 hrs by propidium iodide staining based flow cytometry (reference value: 0.33%); format: functional
CNE-2 [7] = assay: Induction of apoptosis in human CNE2 cells assessed as early apoptotic cells level at 10 uM incubated for 24 hrs by Annexin V-FITC/PI dual staining based flow cytometry (reference value: 3.56%); format: functional; in short: as §1
SMMC-7721 [8] = assay: Induction of apoptosis in human SMMC7721 cells assessed as late apoptotic cells level at 5 uM incubated for 24 hrs by Annexin V-FITC/PI dual staining based flow cytometry (reference value: 0.88%); format: functional; in short: as §1
CNE-2 [9] = assay: Induction of apoptosis in human CNE2 cells assessed as late apoptotic cells level at 5 uM incubated for 24 hrs by Annexin V-FITC/PI dual staining based flow cytometry (reference value: 1.37%); format: functional; in short: as §1
SMMC-7721 [10] = assay: Induction of apoptosis in human SMMC7721 cells incubated for 24 hrs by Annexin V-FITC/PI dual staining based flow cytometry; format: functional, cell-based; in short: as §1
SMMC-7721 [11] = assay: Induction of apoptosis in human SMMC7721 cells assessed as late apoptotic cells level at 30 uM incubated for 24 hrs by Annexin V-FITC/PI dual staining based flow cytometry (reference value: 0.88%); format: functional; in short: as §1
CNE-2 [12] = assay: Induction of apoptosis in human CNE2 cells assessed as late apoptotic cells level at 10 uM incubated for 24 hrs by Annexin V-FITC/PI dual staining based flow cytometry (reference value: 1.37%); format: functional; in short: as §1
SMMC-7721 [13] = assay: Induction of cell cycle arrest in human SMMC7721 cells assessed as accumulation at subG1 phase at 30 uM incubated for 24 hrs by propidium iodide staining based flow cytometry (reference value: 0.33%); format: functional
SMMC-7721 [14] = assay: Induction of cell cycle arrest in human SMMC7721 cells assessed as accumulation at G2/M phase at 5 uM incubated for 24 hrs by propidium iodide staining based flow cytometry (reference value: 18.4%); format: functional
SMMC-7721 [15] = assay: Induction of cell cycle arrest in human SMMC7721 cells assessed as accumulation at subG1 phase at 5 uM incubated for 24 hrs by propidium iodide staining based flow cytometry (reference value: 0.33%); format: functional
SMMC-7721 [16] = assay: Induction of apoptosis in human SMMC7721 cells assessed as early apoptotic cells level at 10 uM incubated for 24 hrs by Annexin V-FITC/PI dual staining based flow cytometry (reference value: 1.36%); format: functional; in short: as §1
CNE-2 [17] = assay: Induction of apoptosis in human CNE2 cells incubated for 24 hrs by Annexin V-FITC/PI dual staining based flow cytometry; format: functional, cell-based; in short: as §1
CNE-2 [18] = assay: Induction of apoptosis in human CNE2 cells assessed as early apoptotic cells level at 5 uM incubated for 24 hrs by Annexin V-FITC/PI dual staining based flow cytometry (reference value: 3.56%); format: functional; in short: as §1
CNE-2 [19] = assay: Induction of apoptosis in human CNE2 cells assessed as necrotic cells level at 10 uM incubated for 24 hrs by Annexin V-FITC/PI dual staining based flow cytometry (reference value: 3.43%); format: functional; in short: as §1
CNE-2 [20] = assay: Induction of cell cycle arrest in human CNE2 cells assessed as accumulation at S phase at 30 uM incubated for 24 hrs by propidium iodide staining based flow cytometry (reference value: 10.3%); format: functional
CNE-2 [21] = assay: Induction of cell cycle arrest in human CNE2 cells assessed as accumulation at S phase at 10 uM incubated for 24 hrs by propidium iodide staining based flow cytometry (reference value: 10.3%); format: functional
SMMC-7721 [22] = assay: Induction of cell cycle arrest in human SMMC7721 cells assessed as accumulation at S phase at 10 uM incubated for 24 hrs by propidium iodide staining based flow cytometry (reference value: 17.2%); format: functional
SMMC-7721 [23] = assay: Induction of apoptosis in human SMMC7721 cells assessed as viable cells level at 5 uM incubated for 24 hrs by Annexin V-FITC/PI dual staining based flow cytometry (reference value: 95.3%); format: functional; in short: as §1
CNE-2 [24] = assay: Induction of apoptosis in human CNE2 cells assessed as viable cells level at 30 uM incubated for 24 hrs by Annexin V-FITC/PI dual staining based flow cytometry (reference value: 91.6%); format: functional; in short: as §1
SMMC-7721 [25] = assay: Induction of cell cycle arrest in human SMMC7721 cells assessed as accumulation at G0-G1 phase at 10 uM incubated for 24 hrs by propidium iodide staining based flow cytometry (reference value: 64.1%); format: functional
CNE-2 [26] = assay: Induction of cell cycle arrest in human CNE2 cells assessed as accumulation at G0-G1 phase at 30 uM incubated for 24 hrs by propidium iodide staining based flow cytometry (reference value: 69.3%); format: functional
A549 = assay: Anticancer activity against human A549 cells assessed as reduction in cell viability incubated for 48 hrs MTT assay; format: functional, cell-based; conditions: A549, 48 h
In short: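 MTT assay on human hepatocarcinoma SMMC-7721, lung carcinoma A549 and nasopharyngeal carcinoma CNE2 cells, with matrine as comparator and cisplatin as positive control. IC50 is the concentration that lowers optical density of treated cells by 50% versus untreated cells, given as the mean ± SD of three experiments.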

SMMC-7721 [27] = assay: Induction of cell cycle arrest in human SMMC7721 cells assessed as accumulation at G2/M phase incubated for 24 hrs by propidium iodide staining based flow cytometry; format: functional
SMMC-7721 [28] = assay: Induction of apoptosis in human SMMC7721 cells assessed as viable cells level at 10 uM incubated for 24 hrs by Annexin V-FITC/PI dual staining based flow cytometry (reference value: 95.3%); format: functional; in short: as §1
CNE-2 [29] = assay: Induction of cell cycle arrest in human CNE2 cells assessed as accumulation at G2/M phase at 30 uM incubated for 24 hrs by propidium iodide staining based flow cytometry (reference value: 19.8%); format: functional
SMMC-7721 [30] = assay: Induction of cell cycle arrest in human SMMC7721 cells assessed as accumulation at G2/M phase at 10 uM incubated for 24 hrs by propidium iodide staining based flow cytometry (reference value: 18.4%); format: functional

IC50 (A549): 8.05 µM
SMILES: COc1cc(Cn2cccc2/C=C2\CC[C@@H]3[C@H]4CCCN5CCC[C@@H](CN3C2=O)[C@@H]45)cc(OC)c1
Activity (SMMC-7721 [1]): 9.28%
Activity (CNE-2 [2]): 34.6%
Activity (SMMC-7721 [3]): 13.8%
Activity (SMMC-7721 [4]): 46.3%
Activity (SMMC-7721 [5]): 6.65%
Activity (SMMC-7721 [6]): 6.61%
Activity (CNE-2 [7]): 25.1%
Activity (SMMC-7721 [8]): 4.06%
Activity (CNE-2 [9]): 3.17%
Activity (SMMC-7721 [10]): Dose-dependent effect
Activity (SMMC-7721 [11]): 17%
Activity (CNE-2 [12]): 8.94%
Activity (SMMC-7721 [13]): 3.08%
Activity (SMMC-7721 [14]): 24.1%
Activity (SMMC-7721 [15]): 4.95%
Activity (SMMC-7721 [16]): 42%
Activity (CNE-2 [17]): Dose-dependent effect
Activity (CNE-2 [18]): 8.79%
Activity (CNE-2 [19]): 5.22%
Activity (CNE-2 [20]): 4.8%
Activity (CNE-2 [21]): 2.43%
Activity (SMMC-7721 [22]): 8.92%
Activity (SMMC-7721 [23]): 78.1%
Activity (CNE-2 [24]): 43%
Activity (SMMC-7721 [25]): 5.61%
Activity (CNE-2 [26]): 9.89%
Activity (SMMC-7721 [27]): Dose-dependent effect
Activity (SMMC-7721 [28]): 32.8%
Activity (CNE-2 [29]): 81.1%
Activity (SMMC-7721 [30]): 78.9%
